Measurements: ChEMBL document CHEMBL1140227, “Histone deacetylase inhibitors through click chemistry” (J Med Chem, 2008)

Experiments:
Format in all cases: functional
Malme-3M = test: Growth inhibition of human MALME-3M cells at 10 uM relative to control; settings: values are per cent of control
Method in brief: (§1)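 Single-dose preliminary screen in the NCI human cancer cell line panel, run by the NIH. Percent inhibition of cell line growth was calculated by comparison with untreated samples.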

cells [1] = settings: Homo sapiens, Cancer cell lines
CCRF-CEM = test: Growth inhibition of human CCRF-CEM cells at 10 uM relative to control; settings: values are per cent of control; method in brief: as §1
cells [2] = settings: Homo sapiens, Cancer cell lines; remark: listed apart in the source
MCF7 = test: Growth inhibition of human MCF7 cells at 10 uM relative to control; settings: values are per cent of control; method in brief: as §1
NCI/ADR-RES = test: Growth inhibition of human NCI/ADR-RES cells at 10 uM relative to control; settings: values are per cent of control; method in brief: as §1
OVCAR-8 = test: Growth inhibition of human OVCAR8 cells at 10 uM relative to control; settings: values are per cent of control; method in brief: as §1
UACC-62 = test: Growth inhibition of human UACC62 cells at 10 uM relative to control; settings: values are per cent of control
Method in brief: (§2)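 Single-dose NCI human tumour cell line screen, run by the NIH. Percent inhibition of cell line growth was calculated by comparison with untreated samples.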

MDA-MB-435 = test: Growth inhibition of human MDA-MB-435 cells at 10 uM relative to control; settings: values are per cent of control; method in brief: as §1
SK-MEL-28 = test: Growth inhibition of human SK-MEL-28 cells at 10 uM relative to control; settings: values are per cent of control; method in brief: as §1
SK-MEL-5 = test: Growth inhibition of human SK-MEL-5 cells at 10 uM relative to control; settings: values are per cent of control; method in brief: as §1
Leukemia cell = test: cells; settings: Homo sapiens
HOP-62 = test: Growth inhibition of human HOP62 cells at 10 uM relative to control; settings: values are per cent of control; method in brief: as §1
NCI-H23 = test: Growth inhibition of human NCI-H23 cells at 10 uM relative to control; settings: values are per cent of control; method in brief: as §1
[3] = Growth inhibition of human RPMI8266 cells at 10 uM relative to control; settings: values are per cent of control; method in brief: as §1
U-251 = test: Growth inhibition of human U251 cells at 10 uM relative to control; settings: values are per cent of control; method in brief: as §2
Melanoma cell = test: cells; settings: Homo sapiens
HCT-15 = test: Growth inhibition of human HCT15 cells at 10 uM relative to control; settings: values are per cent of control; method in brief: as §1
NCI-H226 = test: Growth inhibition of human NCI-H226 cells at 10 uM relative to control; settings: values are per cent of control; method in brief: as §1
UO-31 = test: Growth inhibition of human UO31 cells at 10 uM relative to control; settings: values are per cent of control; method in brief: as §2
OVCAR-4 = test: Growth inhibition of human OVCAR4 cells at 10 uM relative to control; settings: values are per cent of control; method in brief: as §1
PC-3 = test: Growth inhibition of human PC3 cells at 10 uM relative to control; settings: values are per cent of control; method in brief: as §1
COLO 205 = test: Growth inhibition of human COLO205 cells at 10 uM relative to control; settings: values are per cent of control; method in brief: as §1
SNB-19 = test: Growth inhibition of human SNB19 cells at 10 uM relative to control; settings: values are per cent of control; method in brief: as §1
786-0 = test: Growth inhibition of human 786-0 cells at 10 uM relative to control; settings: values are per cent of control; method in brief: as §1
KM12 = test: Growth inhibition of human KM12 cells at 10 uM relative to control; settings: values are per cent of control; method in brief: as §1
ACHN = test: Growth inhibition of human ACHN cells at 10 uM relative to control; settings: values are per cent of control; method in brief: as §1
SF-268 = test: Growth inhibition of human SF268 cells at 10 uM relative to control; settings: values are per cent of control; method in brief: as §1
NCI-H460 = test: Growth inhibition of human NCI-H460 cells at 10 uM relative to control; settings: values are per cent of control; method in brief: as §1
NCI-H522 = test: Growth inhibition of human NCI-H522 cells at 10 uM relative to control; settings: values are per cent of control; method in brief: as §1
MDA-MB-231 = test: Growth inhibition of human MDA-MB-231 cells at 10 uM relative to control; settings: values are per cent of control; method in brief: as §1

O=C(/C=C/c1cn(CC(=O)c2ccccc2)nn1)NO
growth, % of control at 10 µM (Malme-3M): 6.42%
inhibition at 10 µM (cells [1]): 65%
growth, % of control at 10 µM (CCRF-CEM): 48.6%
growth percent at 10 µM (cells [2]): 65%
growth, % of control at 10 µM (MCF7): 77.8%
growth, % of control at 10 µM (NCI/ADR-RES): 14.8%
growth, % of control at 10 µM (OVCAR-8): 45.1%
growth, % of control at 10 µM (UACC-62): 61.2%
growth, % of control at 10 µM (MDA-MB-435): 23.3%
growth, % of control at 10 µM (SK-MEL-28): 82.2%
growth, % of control at 10 µM (SK-MEL-5): 92.9%
inhibition at 10 µM (Leukemia cell): 104%
growth, % of control at 10 µM (HOP-62): 30.1%
growth, % of control at 10 µM (NCI-H23): 69.2%
growth, % of control at 10 µM [3]: 55.6%
growth, % of control at 10 µM (U-251): 76%
inhibition at 10 µM (Melanoma cell): 60%
growth, % of control at 10 µM (HCT-15): 117%
growth, % of control at 10 µM (NCI-H226): 89.4%
growth, % of control at 10 µM (UO-31): 45.3%
growth, % of control at 10 µM (OVCAR-4): 77.8%
growth, % of control at 10 µM (PC-3): 57.8%
growth, % of control at 10 µM (COLO 205): 105%
growth, % of control at 10 µM (SNB-19): 101%
growth, % of control at 10 µM (786-0): 39.9%
growth, % of control at 10 µM (KM12): 78%
growth, % of control at 10 µM (ACHN): 82.5%
growth, % of control at 10 µM (SF-268): 71.9%
growth, % of control at 10 µM (NCI-H460): 62.5%
growth, % of control at 10 µM (NCI-H522): 31.1%
growth, % of control at 10 µM (MDA-MB-231): 96.9%
